Published values from different studies.
Each line is one published result; the experiments were not run side by side.
HTR5A: 5-hydroxytryptamine receptor 5A (HTR5A, Homo sapiens, UniProt P47898)
COQ8A: Atypical kinase COQ8A, mitochondrial (COQ8A, Homo sapiens, UniProt Q8NI60)
ABHD6: Monoacylglycerol lipase ABHD6 (ABHD6, Homo sapiens, UniProt Q9BV23)

`N#Cc1cc(Cn2c(N3CCCC3)nc3ccccc32)ccc1F` has an inhibition of -15% (HTR5A; ligand displacement; 10 µM).
For `Cn1cnc(Br)c1C1=CN(c2ncnc3[nH]cnc23)CCS1`, the inhibition was 29.5% (Mitogen-activated protein kinase kinase kinase 19 (MAP3K19, Homo sapiens, UniProt Q56UN5); enzyme activity, inhibitor, radiometric; 50 nM).
With `CCN(CC)c1ccc(C2Nc3ccc(C(=O)c4ccccc4)cc3NC3=C2C(=O)CC(C)(C)C3)cc1` (stereo not shown) the inhibition was 85% (HTR5A; ligand displacement, radioligand; 10 µM).
For `O=C(CSc1nc2nccnc2c(=O)n1CCc1ccccc1)Nc1nccs1`, the inhibition was 10% (COQ8A; enzyme activity, inhibitor; 10 µM).
`CCCNc1nc2ccccc2n1Cc1ccc(Cl)cc1` has an inhibition of 24.8% (HTR5A; ligand displacement; 10 µM).
`COc1cc2c3c(c1OC)-c1cc4c(cc1CC3N(CC1CC1)CC2c1ccccc1)OCO4` (stereo not shown) gave an inhibition of -18.2% (HTR5A; ligand displacement, radioligand; 10 µM).
The inhibition of `O=C(Oc1nsnc1N1CCC(c2ccccc2)CC1)N1CCCCC1` is reported as 41% (ABHD6; enzyme activity, inhibitor, fluorescence; 1 µM, lysate).
`CN(C)C1CCN(CC#Cc2nn(C3CCCC3)c3nc(NCc4ccccc4)ncc23)C1` (stereo not shown) gave an inhibition of 5% (Protein kinase C iota type (PRKCI, Homo sapiens, UniProt P41743); enzyme activity, inhibitor, FRET; 1 µM).
The inhibition of `O=C(Oc1nsnc1N1CCC(Cc2ccccc2)CC1)N1CCCCC1` is reported as 15% (ABHD6; enzyme activity, inhibitor, fluorescence; 1 µM, lysate).
For `CC(C)CCn1c(SCC(=O)Nc2ccccc2C(F)(F)F)nc2nccnc2c1=O`, the inhibition was less than 20% (Phosphatidylinositol 4-kinase alpha (PI4KA, Homo sapiens, UniProt P42356); enzyme activity, inhibitor; 10 µM).
The inhibition of `O=C(c1ccc(F)cc1)N(Cc1ccccc1)C1CCCCC1` is reported as 1% (D(4) dopamine receptor (DRD4, Homo sapiens, UniProt P21917, del265-296); cell-free assay; 10 µM).
With `CS(=O)(=O)Nc1cccc(-c2csc(NC(=O)CSc3nc4nccnc4c(=O)n3CCc3ccccc3)n2)c1` the inhibition was 14% (COQ8A; enzyme activity, inhibitor; 10 µM).
`CN1CC(Oc2cnc(C#N)cc2-c2ccn3nc(NC(=O)C4CC4)cc3c2)C1` has an inhibition of 9% (Tribbles homolog 2 (TRIB2, Homo sapiens, UniProt Q92519); enzyme activity, inhibitor; 1 µM).
